Experimental findings from PubChem BioAssay AID588487 (The Scripps Research Institute Molecular Screening Center, 2011) are described below.

Holding throughout (test): PAD1-4 inhibition by competitive ABPP, late-stage follow-up, orthogonal assay for PAD4 inhibitor project, biochemical, fluorescence, gel-based ABPP, HTS hits (AID 588487)
Assay [1] addresses Protein-arginine deiminase type-1 (Homo sapiens) (UniProt Q9ULC6). As to conditions: recombinant PAD1-4, gel-based ABPP, RFA probe fluorescence; PAD1; at 10 µM; stronger effect = higher value. The method, boiled down:
(§1)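 Assay system: recombinant PAD1, PAD2, PAD3 or PAD4 / Probe or stimulus: RFA fluorescent probe at 1 µM / Doses: single compound dose of 10 µM, DMSO vehicle / Timing: 15 min compound pre-incubation plus 30 min probe step, 37 °C / Technique: in-gel fluorescence scan of probe-labeled PAD band after SDS-PAGE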

The target in assay [2] is Protein-arginine deiminase type-2 (Homo sapiens) (UniProt Q9Y2J8). As to conditions: recombinant PAD1-4, gel-based ABPP, RFA probe fluorescence; PAD2; at 10 µM; stronger effect = higher value. The method, boiled down:
as §1

The target of assay [3] is Protein-arginine deiminase type-3 (Homo sapiens) (UniProt Q9ULW8). As to conditions: recombinant PAD1-4, gel-based ABPP, RFA probe fluorescence; PAD3; at 10 µM; stronger effect = higher value. The method, boiled down:
as §1

Assay [4] has as its target Protein-arginine deiminase type-4 (Homo sapiens) (UniProt Q9UM07). As to conditions: recombinant PAD1-4, gel-based ABPP, RFA probe fluorescence; PAD4; at 10 µM; stronger effect = higher value. The procedure, abridged:
as §1

The source made the active and inactive calls.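 How the source made its calls: active means inhibition of at least 50% against any of four protein arginine deiminase enzymes; inactive means the rest.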

Sequence of Protein-arginine deiminase type-2 (Homo sapiens) (Q9Y2J8 whole entry, looked up): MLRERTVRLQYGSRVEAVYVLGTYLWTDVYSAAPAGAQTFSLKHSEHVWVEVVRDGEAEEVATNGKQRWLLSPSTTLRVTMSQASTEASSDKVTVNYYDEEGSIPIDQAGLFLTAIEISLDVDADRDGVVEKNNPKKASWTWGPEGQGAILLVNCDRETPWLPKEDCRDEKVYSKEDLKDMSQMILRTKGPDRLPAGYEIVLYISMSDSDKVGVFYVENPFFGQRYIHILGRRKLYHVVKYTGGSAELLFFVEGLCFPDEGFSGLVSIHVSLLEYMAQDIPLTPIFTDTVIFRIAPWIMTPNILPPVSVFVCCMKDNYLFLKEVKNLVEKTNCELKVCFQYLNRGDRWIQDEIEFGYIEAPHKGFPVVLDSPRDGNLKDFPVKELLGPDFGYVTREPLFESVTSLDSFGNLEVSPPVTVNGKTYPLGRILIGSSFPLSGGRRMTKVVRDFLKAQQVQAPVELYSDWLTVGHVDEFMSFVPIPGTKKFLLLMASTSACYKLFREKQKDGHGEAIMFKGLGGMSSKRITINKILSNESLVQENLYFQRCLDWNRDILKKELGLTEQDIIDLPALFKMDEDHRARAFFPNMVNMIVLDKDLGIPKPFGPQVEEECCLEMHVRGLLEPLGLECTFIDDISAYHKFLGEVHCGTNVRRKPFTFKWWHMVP
Sequence of Protein-arginine deiminase type-4 (Homo sapiens) (Q9UM07 whole entry, looked up): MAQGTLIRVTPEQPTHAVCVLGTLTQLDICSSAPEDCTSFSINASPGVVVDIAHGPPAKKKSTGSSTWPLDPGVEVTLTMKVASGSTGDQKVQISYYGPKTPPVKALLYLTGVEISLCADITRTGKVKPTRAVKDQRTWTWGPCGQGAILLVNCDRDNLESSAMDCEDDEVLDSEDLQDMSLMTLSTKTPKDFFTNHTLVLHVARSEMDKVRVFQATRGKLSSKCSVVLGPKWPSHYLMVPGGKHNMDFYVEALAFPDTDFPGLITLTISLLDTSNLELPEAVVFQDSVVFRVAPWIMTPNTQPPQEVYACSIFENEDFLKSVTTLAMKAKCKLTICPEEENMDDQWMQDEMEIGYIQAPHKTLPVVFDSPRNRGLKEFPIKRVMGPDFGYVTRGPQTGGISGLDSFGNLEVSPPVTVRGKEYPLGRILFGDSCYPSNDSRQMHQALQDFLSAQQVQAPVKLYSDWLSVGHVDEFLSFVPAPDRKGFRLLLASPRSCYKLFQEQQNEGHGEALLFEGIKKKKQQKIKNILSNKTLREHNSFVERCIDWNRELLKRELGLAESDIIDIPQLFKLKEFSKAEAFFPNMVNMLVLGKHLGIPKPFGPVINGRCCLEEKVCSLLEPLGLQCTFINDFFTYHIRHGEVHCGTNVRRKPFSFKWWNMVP
Sequence of Protein-arginine deiminase type-3 (Homo sapiens) (Q9ULW8 whole entry, looked up): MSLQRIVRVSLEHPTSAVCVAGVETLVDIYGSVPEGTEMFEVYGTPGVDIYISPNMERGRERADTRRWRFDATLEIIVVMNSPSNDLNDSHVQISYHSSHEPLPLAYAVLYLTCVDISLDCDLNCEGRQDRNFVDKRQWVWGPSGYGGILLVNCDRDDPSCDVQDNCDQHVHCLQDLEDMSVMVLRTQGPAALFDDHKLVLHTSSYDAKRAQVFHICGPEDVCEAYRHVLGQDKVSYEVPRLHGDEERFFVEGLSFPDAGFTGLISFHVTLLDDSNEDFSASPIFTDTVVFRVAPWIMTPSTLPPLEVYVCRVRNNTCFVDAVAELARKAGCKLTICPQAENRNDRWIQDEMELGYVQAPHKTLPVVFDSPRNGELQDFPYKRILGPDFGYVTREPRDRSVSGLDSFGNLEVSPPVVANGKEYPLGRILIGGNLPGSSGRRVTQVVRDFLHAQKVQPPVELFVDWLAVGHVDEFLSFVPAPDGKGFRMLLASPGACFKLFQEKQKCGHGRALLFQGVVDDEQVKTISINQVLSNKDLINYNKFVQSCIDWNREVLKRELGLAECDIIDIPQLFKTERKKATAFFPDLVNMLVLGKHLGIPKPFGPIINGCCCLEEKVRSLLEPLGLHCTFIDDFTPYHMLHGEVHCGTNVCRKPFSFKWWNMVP
Sequence of Protein-arginine deiminase type-1 (Homo sapiens) (Q9ULC6 whole entry, looked up): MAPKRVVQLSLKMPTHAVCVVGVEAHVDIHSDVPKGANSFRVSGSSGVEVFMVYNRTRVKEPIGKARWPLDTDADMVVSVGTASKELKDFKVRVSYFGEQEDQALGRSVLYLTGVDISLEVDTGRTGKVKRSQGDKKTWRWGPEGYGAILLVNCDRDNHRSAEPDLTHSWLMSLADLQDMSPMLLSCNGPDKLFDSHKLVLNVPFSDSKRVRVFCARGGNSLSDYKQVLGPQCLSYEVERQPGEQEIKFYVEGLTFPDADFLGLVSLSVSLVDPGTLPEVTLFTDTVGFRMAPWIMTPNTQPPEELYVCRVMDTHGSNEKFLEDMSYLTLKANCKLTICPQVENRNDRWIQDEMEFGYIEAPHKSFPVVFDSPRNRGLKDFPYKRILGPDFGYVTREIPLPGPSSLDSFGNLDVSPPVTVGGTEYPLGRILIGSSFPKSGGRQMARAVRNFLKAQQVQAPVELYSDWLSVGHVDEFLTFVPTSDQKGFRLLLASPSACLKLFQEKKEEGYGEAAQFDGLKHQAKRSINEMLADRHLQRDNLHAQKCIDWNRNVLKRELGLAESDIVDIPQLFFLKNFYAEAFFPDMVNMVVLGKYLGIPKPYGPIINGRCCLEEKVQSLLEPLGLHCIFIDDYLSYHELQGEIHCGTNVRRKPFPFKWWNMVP

A word on the inhibition: it is the change of the read-out against control, counted positive when it falls. In the case of `O=C(O)CCC(=O)c1ccc(-c2ccccc2)cc1`, the inhibition in assay [1] was 16% (inactive); in assay [2], -45% (inactive); in assay [3], 24% (inactive); in assay [4], -51% (inactive).

As for `CS(=O)(=O)c1ccc(N)c(SSc2cc(S(C)(=O)=O)ccc2N)c1`, the inhibition in assay [1] is 27% (inactive); in assay [2] it was 14% (inactive); in assay [3] it was 35% (inactive); in assay [4], -7% (inactive).

As for `CCN(CC)S(=O)(=O)c1ccc(N=NC2=C(O)CCCC2=O)cc1`, the inhibition was -20% (inactive) in assay [1], 63% in assay [2], 6% (inactive) in assay [3] and 93% in assay [4].

On to `COc1ccc(-c2cc(=O)[nH][nH]2)cc1`, for which the inhibition was 58% in assay [1], 53% in assay [2], 32% (inactive) in assay [3] and 35% (inactive) in assay [4].

As for `O=c1cc(-c2ccc(Cl)cc2)[nH][nH]1`, the inhibition in assay [1] is 33% (inactive); in assay [2], 62%; in assay [3], -44% (inactive); in assay [4], 41% (inactive).

With `Cn1c(=O)c2c(ncn2CC(=O)Nc2nc(-c3ccccc3Cl)cs2)n(C)c1=O`, the inhibition is 0% (inactive) in assay [1], 25% (inactive) in assay [2], -19% (inactive) in assay [3] and 80% in assay [4].

`O=[N+]([O-])c1ccc2nc(-c3ccccc3)n(OCc3ccc(Cl)cc3)c2c1`: the inhibition is 3% (inactive) in assay [1], 36% (inactive) in assay [2], 36% (inactive) in assay [3] and -3% (inactive) in assay [4].

As to `COC(=O)c1cc(C)nc(Sc2ccccc2N)n1`, the inhibition in assay [1] is 23% (inactive); in assay [2], 8% (inactive); in assay [3], 60%; in assay [4], -61% (inactive).

As to `Cn1c(SCC(=O)N/N=C/C=C/c2ccco2)nc2ccccc21`, the inhibition in assay [1] is 14% (inactive); in assay [2], 41% (inactive); in assay [3], -13% (inactive); in assay [4], 38% (inactive).

Take `CCNC(=S)NNC(=O)c1csc(C)c1`: the inhibition in assay [1] is 2% (inactive); in assay [2] it was -19% (inactive); in assay [3], 14% (inactive); in assay [4], 25% (inactive).

`CC(=O)C1=C(c2ccccc2)N(C(C)=O)n2c(C)nnc2S1`: the inhibition was 42% (inactive) in assay [1], 25% (inactive) in assay [2], 32% (inactive) in assay [3] and 9% (inactive) in assay [4].

In the case of `Cc1cc2ncn(-c3ncccc3[N+](=O)[O-])c2cc1C`, the inhibition in assay [1] was 46% (inactive); in assay [2] it was 25% (inactive); in assay [3] it was -25% (inactive); in assay [4], 29% (inactive).

As to `Cn1c(N)c(C(=O)COC(=O)COc2ccc(Br)cc2)c(=O)n(C)c1=O`, the inhibition is 16% (inactive) in assay [1], 51% in assay [2], 19% (inactive) in assay [3] and 20% (inactive) in assay [4].

With `CN(C)C(CNC(=O)c1cc2ccccc2o1)c1ccco1` (stereo not given), the inhibition in assay [1] is 11% (inactive); in assay [2], 46% (inactive); in assay [3] it was 35% (inactive); in assay [4], 24% (inactive).

Regarding `O=C(NC1CCCCC1)C(c1cccs1)N(CCCN1CCOCC1)C(=O)c1ccc(-c2ccccc2)[nH]1` (stereo not given), the inhibition in assay [1] is -42% (inactive); in assay [2], -27% (inactive); in assay [3] it was 15% (inactive); in assay [4], 59%.

`Cc1c(C(=O)N2CCCCC2)c(S(=O)(=O)N2CCN(c3ccc(Cl)cc3)CC2)c(C)n1C`: the inhibition is -25% (inactive) in assay [1], 6% (inactive) in assay [2], 26% (inactive) in assay [3] and 67% in assay [4].

Take `COc1cc(NC2c3ccccc3C(=O)N2Cc2ccccc2Cl)cc(OC)c1` (stereo not given): the inhibition was 38% (inactive) in assay [1], 17% (inactive) in assay [2], -3% (inactive) in assay [3] and 18% (inactive) in assay [4].

With `COc1ccc(-c2noc3c2-c2nc(-c4ccc(Br)cc4)sc2CC3)cc1`, the inhibition is 33% (inactive) in assay [1], 32% (inactive) in assay [2], -23% (inactive) in assay [3] and 47% (inactive) in assay [4].

In the case of `CCOC(=O)N1CCC(c2cc(=O)n(-c3ccccc3)[nH]2)CC1`, the inhibition was 43% (inactive) in assay [1], 14% (inactive) in assay [2], 32% (inactive) in assay [3] and 30% (inactive) in assay [4].

Turning to `O=c1cc(-c2ccc(Br)cc2)[nH][nH]1`, the inhibition was 6% (inactive) in assay [1], -6% (inactive) in assay [2], 20% (inactive) in assay [3] and 51% in assay [4].

With `CN(C)CCN(Cc1ccccc1)c1ccccn1`, the inhibition was 13% (inactive) in assay [1], 46% (inactive) in assay [2], -7% (inactive) in assay [3] and 65% in assay [4].

For the compound `COc1cccc(/C=C2/CN(C)CC3=C2OC(N)=C(C#N)C3c2cccc(OC)c2)c1` (stereo not given), the inhibition in assay [1] is -47% (inactive); in assay [2] it was 92%; in assay [3], 48% (inactive); in assay [4] it was -5% (inactive).

As for `O=C(O)c1[nH]c2ccccc2c1-c1ccccc1`, the inhibition in assay [1] is 17% (inactive); in assay [2], 14% (inactive); in assay [3], 10% (inactive); in assay [4], 40% (inactive).

As to `CN(C)CCCNc1cn[nH]c(=O)c1Cl`, the inhibition in assay [1] is 33% (inactive); in assay [2], 61%; in assay [3] it was -58% (inactive); in assay [4], 41% (inactive).

For the compound `O=c1cc(-c2cccc([N+](=O)[O-])c2)[nH][nH]1`, the inhibition in assay [1] is 24% (inactive); in assay [2], 18% (inactive); in assay [3] it was 5% (inactive); in assay [4] it was 29% (inactive).

As for `COc1cccc(NC(=O)C2c3cc(OC)c(OC)cc3C(=O)N(C)C2c2cccnc2)c1` (stereo not given), the inhibition in assay [1] is 15% (inactive); in assay [2] it was 22% (inactive); in assay [3], 26% (inactive); in assay [4], 61%.

With `O=C(O)CCC(=O)Nc1ccc(SSc2ccc(NC(=O)CCC(=O)O)cc2)cc1`, the inhibition in assay [1] was 35% (inactive); in assay [2], 40% (inactive); in assay [3], 34% (inactive); in assay [4], 45% (inactive).

Turning to `COc1ccc(-c2nc(C(=O)NCCCN3CCOCC3)cc3c2[nH]c2ccccc23)cc1OC`, the inhibition is 30% (inactive) in assay [1], 18% (inactive) in assay [2], -12% (inactive) in assay [3] and 10% (inactive) in assay [4].

On to `O=C(O)c1ccc(S(=O)(=O)c2ccc3c(c2)C(=O)N(c2ccc(O)cc2)C3=O)cc1`, for which the inhibition is 18% (inactive) in assay [1], 32% (inactive) in assay [2], 34% (inactive) in assay [3] and -3% (inactive) in assay [4].

For the compound `COc1cccc(C2=CC(c3ccc(OC)c(OC)c3)NC(=S)N2)c1` (stereo not given), the inhibition in assay [1] is -9% (inactive); in assay [2], 14% (inactive); in assay [3] it was -3% (inactive); in assay [4], -9% (inactive).

`Cc1ccc(CNC(=O)c2ccc(C)c(S(=O)(=O)N3CCCCC3)c2)cc1`: the inhibition was 21% (inactive) in assay [1], 67% in assay [2], 31% (inactive) in assay [3] and 19% (inactive) in assay [4].

With `N#CCCN(C(=O)Cn1nc(C(=O)O)c2ccccc2c1=O)c1ccccc1`, the inhibition in assay [1] is 53%; in assay [2], 21% (inactive); in assay [3], 29% (inactive); in assay [4], -23% (inactive).

For `S=C(NCc1ccco1)Nc1cccc(Cl)c1`, the inhibition in assay [1] is 46% (inactive); in assay [2], 25% (inactive); in assay [3] it was 43% (inactive); in assay [4] it was 1% (inactive).

`Cc1nn(-c2ccccc2)c(C)c1NC(=O)COc1ccc(Cl)cc1Cl`: the inhibition in assay [1] was 2% (inactive); in assay [2], 29% (inactive); in assay [3], 57%; in assay [4], 12% (inactive).

As to `CCC(=O)Oc1ccc(C(=O)Nc2cccc(C(=O)NC(C)(C)C)c2)cc1`, the inhibition in assay [1] was 34% (inactive); in assay [2], 29% (inactive); in assay [3], 40% (inactive); in assay [4], 4% (inactive).
